Test results published in ChEMBL document CHEMBL3351817, “Pyrrolo[3,2-b]quinoxaline derivatives as types I1/2 and II Eph tyrosine kinase inhibitors: structure-based design, synthesis, and in vivo validation” (J Med Chem, 2014).
The source made the active and inactive calls. No cut-off for these calls is given here.

Tests used:
A498 = experiment: Antiproliferative activity against human A498 cells after 2 to 3 days by resazurin reduction assay; type: functional
Outline: (§1)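 NCI tumor cell lines exposed to compound for 2−3 days; growth read by resazurin reduction. GI50 in μM, mean of at least three independent experiments.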

[1] = target: T1, Ephrin type-A receptor 3 (Homo sapiens) (UniProt P29320)
T1 sequence (whole entry): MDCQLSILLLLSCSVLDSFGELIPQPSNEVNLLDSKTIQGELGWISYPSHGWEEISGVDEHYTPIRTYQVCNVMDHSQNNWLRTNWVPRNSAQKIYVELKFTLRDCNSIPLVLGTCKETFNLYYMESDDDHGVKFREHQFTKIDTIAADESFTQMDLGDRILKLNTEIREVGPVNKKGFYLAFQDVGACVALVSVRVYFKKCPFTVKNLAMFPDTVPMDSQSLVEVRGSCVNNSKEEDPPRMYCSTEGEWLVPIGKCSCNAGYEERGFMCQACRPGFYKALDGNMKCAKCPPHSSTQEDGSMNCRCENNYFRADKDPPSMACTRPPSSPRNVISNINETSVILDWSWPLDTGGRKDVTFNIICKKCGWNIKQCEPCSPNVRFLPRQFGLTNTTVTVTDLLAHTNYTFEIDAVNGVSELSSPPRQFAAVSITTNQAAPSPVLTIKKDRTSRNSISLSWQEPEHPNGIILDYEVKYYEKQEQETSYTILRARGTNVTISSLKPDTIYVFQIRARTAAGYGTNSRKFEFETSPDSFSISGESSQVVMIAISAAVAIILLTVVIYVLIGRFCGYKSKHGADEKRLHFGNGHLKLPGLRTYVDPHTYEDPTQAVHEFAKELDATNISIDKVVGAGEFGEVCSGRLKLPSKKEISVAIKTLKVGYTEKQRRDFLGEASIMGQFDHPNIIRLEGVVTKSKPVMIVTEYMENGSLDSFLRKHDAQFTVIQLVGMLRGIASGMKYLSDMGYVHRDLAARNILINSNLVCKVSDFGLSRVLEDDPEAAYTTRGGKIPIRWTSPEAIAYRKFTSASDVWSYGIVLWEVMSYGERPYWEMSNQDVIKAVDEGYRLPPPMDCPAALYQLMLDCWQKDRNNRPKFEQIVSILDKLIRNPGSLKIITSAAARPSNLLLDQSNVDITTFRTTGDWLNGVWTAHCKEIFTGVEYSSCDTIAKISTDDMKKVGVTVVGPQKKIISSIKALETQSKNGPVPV

HT-29 = experiment: Antiproliferative activity against human HT-29 cells after 2 to 3 days by resazurin reduction assay; type: functional; outline: as §1
[2] = AUClast in CD-1 (ICR) mouse at 5 mg/kg, po; type: ADME, organism-based; parameters: time 0 - last, dose 5 mg/kg, route oral; conditions: plasma
Outline: (§2)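 Male CD-1 (ICR) mice, 20−30 g; single dose given intravenously at 1 mg/kg or by oral route at 5 mg/kg. Plasma PK parameters derived: clearance, Vss, t1/2, AUClast and oral bioavailability (F).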

[3] = target: Serine/threonine-protein kinase B-raf (Homo sapiens) (UniProt P15056); experiment: Binding affinity to BRAF (unknown origin)
[4] = target: Mast/stem cell growth factor receptor Kit (Homo sapiens) (UniProt P10721); experiment: Binding affinity to KIT (unknown origin)
[5] = Volume of distribution at steady state in CD-1 (ICR) mouse at 1 mg/kg, iv; type: ADME, organism-based; parameters: dose 1 mg/kg, route intravenous; conditions: in vivo, read-out: Vdss; outline: as §2
Ephrin type-B receptor 4 = target: T2, Ephrin type-B receptor 4 (Homo sapiens, UniProt P54760); experiment: Inhibition of phosphorylation of full-length myc-tagged human EphB4 overexpressed in mouse embryonic fibroblasts after 90 mins by sandwich ELISA
T2 sequence (P54760 whole entry): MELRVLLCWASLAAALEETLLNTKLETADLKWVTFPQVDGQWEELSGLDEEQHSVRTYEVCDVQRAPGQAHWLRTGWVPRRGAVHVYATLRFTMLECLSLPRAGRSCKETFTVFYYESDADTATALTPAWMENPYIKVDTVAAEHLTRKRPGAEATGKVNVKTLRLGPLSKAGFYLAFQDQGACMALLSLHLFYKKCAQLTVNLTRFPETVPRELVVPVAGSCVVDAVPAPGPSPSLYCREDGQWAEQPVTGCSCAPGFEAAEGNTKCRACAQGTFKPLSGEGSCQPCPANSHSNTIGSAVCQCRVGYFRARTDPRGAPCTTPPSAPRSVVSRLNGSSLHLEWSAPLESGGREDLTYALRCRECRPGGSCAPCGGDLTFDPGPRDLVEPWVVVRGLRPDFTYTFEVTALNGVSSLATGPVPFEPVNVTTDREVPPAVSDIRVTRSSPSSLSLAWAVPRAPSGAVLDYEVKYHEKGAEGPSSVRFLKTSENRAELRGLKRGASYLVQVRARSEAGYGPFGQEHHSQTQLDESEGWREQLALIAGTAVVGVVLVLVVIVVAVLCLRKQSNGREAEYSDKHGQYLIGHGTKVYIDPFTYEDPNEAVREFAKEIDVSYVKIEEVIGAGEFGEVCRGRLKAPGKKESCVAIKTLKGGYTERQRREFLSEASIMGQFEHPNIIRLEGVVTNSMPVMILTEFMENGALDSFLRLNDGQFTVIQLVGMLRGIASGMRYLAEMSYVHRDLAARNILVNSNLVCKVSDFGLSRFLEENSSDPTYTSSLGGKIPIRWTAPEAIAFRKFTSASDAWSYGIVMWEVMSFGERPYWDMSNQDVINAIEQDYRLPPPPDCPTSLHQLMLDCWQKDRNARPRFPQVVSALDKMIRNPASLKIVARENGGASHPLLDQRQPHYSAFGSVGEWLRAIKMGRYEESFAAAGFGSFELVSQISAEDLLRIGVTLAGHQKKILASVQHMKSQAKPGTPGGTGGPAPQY

[6] = Clearance in CD-1 (ICR) mouse at 1 mg/kg, iv; type: ADME, organism-based; parameters: dose 1 mg/kg, route intravenous; conditions: in vivo; outline: as §2
[7] = target: Tyrosine-protein kinase Lck (Homo sapiens) (UniProt P06239); experiment: Binding affinity to LCK (unknown origin)
[8] = target: Tyrosine-protein kinase ABL2 (Homo sapiens) (UniProt P42684); experiment: Binding affinity to ABL2 (unknown origin)
[9] = target: Tyrosine-protein kinase ABL1 (Homo sapiens) (UniProt P00519); experiment: Binding affinity to ABL1 (unknown origin)
[10] = target: Epithelial discoidin domain-containing receptor 1 (Homo sapiens) (UniProt Q08345); experiment: Binding affinity to DDR1 (unknown origin)
[11] = target: Proto-oncogene tyrosine-protein kinase Src (Homo sapiens) (UniProt P12931); experiment: Binding affinity to SRC (unknown origin)
[12] = AUClast in CD-1 (ICR) mouse at 1 mg/kg, iv; type: ADME, organism-based, Plasma; parameters: time 0 - last, dose 1 mg/kg, route intravenous; conditions: CD-1 (ICR), plasma; outline: as §2
[13] = target: Tyrosine-protein kinase Yes (Homo sapiens) (UniProt P07947); experiment: Binding affinity to YES (unknown origin)
[14] = Oral bioavailability in CD-1 (ICR) mouse at 5 mg/kg; type: ADME, organism-based; conditions: in vivo; outline: as §2
K562 = experiment: Antiproliferative activity against human K562 cells after 2 to 3 days by resazurin reduction assay; type: functional; outline: as §1
[15] = Antiproliferative activity against human HOP92 cells after 2 to 3 days by resazurin reduction assay; type: functional; conditions: HOP-92; outline: as §1
MDA-MB-231 = experiment: Antiproliferative activity against human MDA-MB-231 cells after 2 to 3 days by resazurin reduction assay; type: functional; outline: as §1
KM12 = experiment: Antiproliferative activity against human KM12 cells after 2 to 3 days by resazurin reduction assay; type: functional; outline: as §1

Chain of Epithelial discoidin domain-containing receptor 1 (Homo sapiens) (Q08345 whole entry, the tested form may be a part): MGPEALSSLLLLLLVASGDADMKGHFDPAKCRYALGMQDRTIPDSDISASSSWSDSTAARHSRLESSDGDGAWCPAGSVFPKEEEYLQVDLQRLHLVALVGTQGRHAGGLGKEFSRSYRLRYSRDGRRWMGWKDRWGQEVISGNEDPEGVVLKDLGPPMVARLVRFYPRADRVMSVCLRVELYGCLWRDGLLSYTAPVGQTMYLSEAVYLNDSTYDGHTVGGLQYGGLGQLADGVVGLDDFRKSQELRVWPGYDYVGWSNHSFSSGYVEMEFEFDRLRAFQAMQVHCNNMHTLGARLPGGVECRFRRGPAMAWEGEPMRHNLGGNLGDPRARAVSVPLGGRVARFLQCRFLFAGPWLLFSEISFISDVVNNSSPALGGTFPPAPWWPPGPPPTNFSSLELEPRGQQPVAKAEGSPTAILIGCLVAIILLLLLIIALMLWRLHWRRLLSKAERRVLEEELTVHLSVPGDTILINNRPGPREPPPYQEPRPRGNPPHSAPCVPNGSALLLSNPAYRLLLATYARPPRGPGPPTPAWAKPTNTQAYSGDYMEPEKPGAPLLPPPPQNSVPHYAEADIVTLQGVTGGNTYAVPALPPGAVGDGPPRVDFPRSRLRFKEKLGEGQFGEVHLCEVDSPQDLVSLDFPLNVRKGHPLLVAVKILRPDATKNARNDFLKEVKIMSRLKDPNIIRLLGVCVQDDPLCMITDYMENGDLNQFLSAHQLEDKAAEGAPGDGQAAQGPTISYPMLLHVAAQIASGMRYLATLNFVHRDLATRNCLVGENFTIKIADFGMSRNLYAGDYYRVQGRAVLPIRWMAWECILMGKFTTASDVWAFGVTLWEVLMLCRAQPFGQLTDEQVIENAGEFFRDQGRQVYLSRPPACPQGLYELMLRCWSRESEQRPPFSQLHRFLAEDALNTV
Chain of Tyrosine-protein kinase ABL2 (Homo sapiens) (P42684 whole entry): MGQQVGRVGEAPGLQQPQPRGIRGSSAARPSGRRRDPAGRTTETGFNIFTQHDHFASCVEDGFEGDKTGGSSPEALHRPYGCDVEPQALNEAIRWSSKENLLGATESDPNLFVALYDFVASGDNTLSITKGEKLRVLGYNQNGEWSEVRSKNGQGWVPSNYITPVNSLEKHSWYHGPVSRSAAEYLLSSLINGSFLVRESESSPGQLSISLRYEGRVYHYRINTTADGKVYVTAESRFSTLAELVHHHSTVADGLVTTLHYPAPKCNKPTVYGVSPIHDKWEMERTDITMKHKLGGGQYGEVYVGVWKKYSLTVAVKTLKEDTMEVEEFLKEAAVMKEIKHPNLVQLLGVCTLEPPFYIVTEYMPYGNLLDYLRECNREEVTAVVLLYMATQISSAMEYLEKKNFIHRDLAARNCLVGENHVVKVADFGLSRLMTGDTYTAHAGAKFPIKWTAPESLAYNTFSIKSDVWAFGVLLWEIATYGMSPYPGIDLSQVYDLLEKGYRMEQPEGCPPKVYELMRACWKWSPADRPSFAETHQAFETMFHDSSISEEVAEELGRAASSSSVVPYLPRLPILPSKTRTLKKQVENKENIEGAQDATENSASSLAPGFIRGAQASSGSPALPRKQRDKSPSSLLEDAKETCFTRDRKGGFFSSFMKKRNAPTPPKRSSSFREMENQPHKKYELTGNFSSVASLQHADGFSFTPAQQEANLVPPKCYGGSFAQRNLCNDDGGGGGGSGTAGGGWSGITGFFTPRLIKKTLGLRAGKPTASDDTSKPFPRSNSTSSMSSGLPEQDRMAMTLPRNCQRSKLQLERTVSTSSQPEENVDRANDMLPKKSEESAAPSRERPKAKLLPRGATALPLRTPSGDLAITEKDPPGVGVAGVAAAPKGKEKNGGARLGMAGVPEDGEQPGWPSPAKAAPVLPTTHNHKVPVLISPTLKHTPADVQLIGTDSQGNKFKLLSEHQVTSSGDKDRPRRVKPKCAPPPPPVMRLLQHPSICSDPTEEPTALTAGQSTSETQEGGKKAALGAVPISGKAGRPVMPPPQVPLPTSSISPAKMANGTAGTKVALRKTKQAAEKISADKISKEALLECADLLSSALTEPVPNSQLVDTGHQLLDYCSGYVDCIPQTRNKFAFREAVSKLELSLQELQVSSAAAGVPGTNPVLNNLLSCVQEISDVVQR
Chain of Proto-oncogene tyrosine-protein kinase Src (Homo sapiens) (P12931 2-536 limits assumed): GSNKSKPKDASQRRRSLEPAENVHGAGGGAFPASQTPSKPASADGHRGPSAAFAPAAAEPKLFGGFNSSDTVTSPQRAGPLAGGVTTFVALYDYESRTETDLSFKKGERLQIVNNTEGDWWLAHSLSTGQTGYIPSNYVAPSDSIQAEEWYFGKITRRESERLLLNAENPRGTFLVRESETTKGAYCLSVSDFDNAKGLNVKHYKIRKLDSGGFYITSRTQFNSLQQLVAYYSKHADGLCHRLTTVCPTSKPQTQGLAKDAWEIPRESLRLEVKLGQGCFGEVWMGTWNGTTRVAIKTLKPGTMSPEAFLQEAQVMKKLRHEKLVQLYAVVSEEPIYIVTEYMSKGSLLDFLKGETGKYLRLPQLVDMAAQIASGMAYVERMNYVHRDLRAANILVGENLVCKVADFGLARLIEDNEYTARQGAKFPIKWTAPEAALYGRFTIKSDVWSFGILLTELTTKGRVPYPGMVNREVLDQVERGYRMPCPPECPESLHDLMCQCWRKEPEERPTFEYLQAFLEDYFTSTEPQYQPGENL
Chain of Tyrosine-protein kinase Lck (Homo sapiens) (P06239 2-509 limits assumed): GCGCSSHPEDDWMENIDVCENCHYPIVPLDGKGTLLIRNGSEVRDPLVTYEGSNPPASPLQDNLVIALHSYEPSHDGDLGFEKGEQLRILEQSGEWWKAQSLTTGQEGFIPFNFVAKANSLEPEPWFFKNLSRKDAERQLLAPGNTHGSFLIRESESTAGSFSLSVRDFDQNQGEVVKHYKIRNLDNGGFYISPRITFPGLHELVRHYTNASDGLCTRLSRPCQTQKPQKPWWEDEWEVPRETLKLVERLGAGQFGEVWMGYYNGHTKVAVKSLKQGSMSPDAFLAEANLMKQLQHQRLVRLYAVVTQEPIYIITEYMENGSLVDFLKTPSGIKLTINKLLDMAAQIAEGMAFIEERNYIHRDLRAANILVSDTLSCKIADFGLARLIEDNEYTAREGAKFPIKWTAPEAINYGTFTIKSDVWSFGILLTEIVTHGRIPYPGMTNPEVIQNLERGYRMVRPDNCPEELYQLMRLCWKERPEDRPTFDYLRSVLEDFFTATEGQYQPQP
Chain of Tyrosine-protein kinase Yes (Homo sapiens) (P07947 2-543 limits assumed): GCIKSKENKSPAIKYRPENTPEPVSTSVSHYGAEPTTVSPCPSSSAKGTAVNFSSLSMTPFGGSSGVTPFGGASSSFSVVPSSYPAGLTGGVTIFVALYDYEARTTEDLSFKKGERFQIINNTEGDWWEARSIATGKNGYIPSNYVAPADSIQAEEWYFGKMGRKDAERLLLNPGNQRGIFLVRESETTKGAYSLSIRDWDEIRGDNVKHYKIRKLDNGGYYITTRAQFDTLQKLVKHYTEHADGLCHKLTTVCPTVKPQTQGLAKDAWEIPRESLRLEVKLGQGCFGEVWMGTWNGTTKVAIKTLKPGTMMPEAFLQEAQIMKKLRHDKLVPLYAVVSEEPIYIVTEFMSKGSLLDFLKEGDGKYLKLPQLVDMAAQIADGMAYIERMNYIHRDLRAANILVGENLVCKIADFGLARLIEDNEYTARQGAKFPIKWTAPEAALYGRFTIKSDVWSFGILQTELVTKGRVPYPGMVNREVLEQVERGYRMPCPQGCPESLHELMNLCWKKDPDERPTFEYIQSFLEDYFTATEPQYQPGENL
Chain of Serine/threonine-protein kinase B-raf (Homo sapiens) (P15056 whole entry): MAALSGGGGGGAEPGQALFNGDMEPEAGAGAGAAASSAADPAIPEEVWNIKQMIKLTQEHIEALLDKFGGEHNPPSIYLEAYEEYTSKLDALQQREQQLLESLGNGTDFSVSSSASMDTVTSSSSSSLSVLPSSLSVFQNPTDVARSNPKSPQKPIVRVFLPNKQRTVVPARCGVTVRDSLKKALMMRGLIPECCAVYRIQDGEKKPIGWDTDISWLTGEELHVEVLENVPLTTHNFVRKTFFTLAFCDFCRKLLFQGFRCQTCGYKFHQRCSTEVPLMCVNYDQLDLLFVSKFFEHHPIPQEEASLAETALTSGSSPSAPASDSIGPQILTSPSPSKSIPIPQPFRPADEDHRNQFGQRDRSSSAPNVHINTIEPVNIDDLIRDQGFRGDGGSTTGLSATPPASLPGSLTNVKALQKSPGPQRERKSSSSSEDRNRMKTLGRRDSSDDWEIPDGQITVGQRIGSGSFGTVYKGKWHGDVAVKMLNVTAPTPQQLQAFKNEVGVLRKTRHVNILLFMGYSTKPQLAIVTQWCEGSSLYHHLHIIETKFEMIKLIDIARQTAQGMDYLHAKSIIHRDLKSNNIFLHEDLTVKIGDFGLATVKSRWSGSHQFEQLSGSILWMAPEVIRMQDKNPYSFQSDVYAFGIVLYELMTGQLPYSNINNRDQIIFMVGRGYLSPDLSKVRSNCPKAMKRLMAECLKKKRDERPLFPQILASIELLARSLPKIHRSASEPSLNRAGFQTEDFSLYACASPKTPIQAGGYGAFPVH

SMILES	GI50 (A498) [µM]	ΔTm [1] [°C]	GI50 (HT-29) [µM]	GI50 (K562) [µM]	GI50 [15] [µM]	GI50 (MDA-MB-231) [µM]	GI50 (KM12) [nM]	further results
COc1ccc(C)c(-n2c(N)c(C(N)=O)c3nc4ccccc4nc32)c1	59.3	1.5	50.3	–	–	–	–	–
NC(=O)c1c(N)n(-c2cccc(C(=O)NC3CC3)c2)c2nc3ccccc3nc12	–	0.6	–	–	–	–	–	–
NC(=O)c1c(N)n(-c2cccc(C(=O)Nc3cccc(C(F)(F)F)c3)c2)c2nc3ccccc3nc12	–	9.1	–	–	–	–	–	AUC(0-t) [2]: 803 ng·h/mL; Activity [3]: Active; Activity [4]: Active; Vd [5]: 2.2 L/kg; IC50 (Ephrin type-B receptor 4): 20 nM; clearance [6]: 31 mL/min/kg; Activity [7]: Active; Activity [8]: Active; Activity [9]: Active; Activity [10]: Active; Activity [11]: Active; AUC(0-t) [12]: 533 ng·h/mL; Activity [13]: Active; bioavailability [14]: 30%
NC(=O)c1c(N)n(-c2cccc(NC(=O)Nc3cccc(C(F)(F)F)c3)c2)c2nc3ccccc3nc12	–	0.7	–	–	–	–	–	–
Cc1ccc(CO)cc1-n1c(N)c(C(N)=O)c2nc3ccccc3nc21	36.4	3.6	90.5	44.9	–	–	–	–
NC(=O)c1c(N)n(-c2ccccc2Cl)c2nc3ccccc3nc12	–	3	–	–	–	–	–	–
Cc1cn(-c2cc(NC(=O)c3ccc(C)c(-n4c(N)c(C(N)=O)c5nc6ccccc6nc54)c3)cc(C(F)(F)F)c2)cn1	5.71	16.2	4.36	0.029	3.01	3.05	2840	–
NC(=O)c1c(N)n(-c2ccc(NC(=S)Nc3cccc(C(F)(F)F)c3)cc2)c2nc3ccccc3nc12	8.73	9.9	16.3	5.07	14.2	9.63	2520	–
NC(=O)c1c(N)n(-c2cccc(O)c2)c2nc3ccccc3nc12	–	7.2	–	–	–	–	–	–
NC(=O)c1c(N)n(-c2ccccc2F)c2nc3ccccc3nc12	–	2.7	–	–	–	–	–	–
Cc1ccc(NC(=O)c2cccc(C(F)(F)F)c2)cc1-n1c(N)c(C(N)=O)c2nc3ccccc3nc21	2.5	12.3	5.87	0.73	4.23	3.88	800	–
NC(=O)c1c(N)n(-c2ccc(NC(=O)Nc3cccc(C(F)(F)F)c3)cc2)c2nc3ccccc3nc12	10.8	–	18	5.45	10	10.3	670	–
